Data taken from ChEMBL document CHEMBL1125226, “Antineoplastic activity of didemnin congeners: nordidemnin and modified chain analogues” (1991).
Values after ≈ are worked out from the molar mass of the structure shown.

Assays:
P388 [1] = assay: Antitumor activity against P388 Leukemia from CDF1 female mice evaluated as Median survival time of treated mice at a dose of 0.50 mg/kg/day; format: functional, Mus musculus
How it was run: (§1)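 CDF1 female mice (BALB/c × DBA/2) inoculated ip with 10⁶ P388 cells on day 0. Drug given ip in 2% methanol on days 1, 5 and 9. Ten mice per dose group, with a larger control group. Body weight and survival were recorded on days 1 and 5, with toxicity taken as survivors on day 5. Mortality was followed for 30 days to give median survival time.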

B16 [2] = assay: Antitumor activity against B16 melanoma from B6 D2 F1 female mice(T/C) as median survival time of treated mice (T) over that of control mice (C) at a dose of 0.06 mg/kg/day (repeated ip injections, day 1-9); format: functional, Mus musculus; conditions: route intraperitoneal
How it was run: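 B16 melanoma homogenate (1 g tumor in 9 mL 0.9% saline), 0.5 mL implanted ip on day 0 in B6D2F1 female mice (C57BL/6 ♀ × DBA/2 ♂). Treatment ip once daily from day 1 to day 9. Toxicity scored as survivors on day 5. Median survival recorded and T/C computed as treated/control median survival, ≥125% significant.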

P388 [3] = assay: Antitumor activity against P388 Leukemia from CDF1 female mice evaluated as the number of survivors on day 5 at a dose of 0.06 mg/kg/day; format: functional, Mus musculus; how it was run: as §1
L1210 [4] = assay: Antitumor activity against L1210 Lymphoid Leukemia from CDF1 female mice (T/C) as median survival time of treated mice (T) over that of control mice (C) at a dose of 0.25 mg/kg/day; format: functional, Mus musculus
How it was run: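 L1210 leukemia, 10⁵ cells ip on day 0 into CDF1 female mice (BALB/c ♀ × DBA/2 ♂). Drug in 2% methanol given ip on days 1, 5 and 9, 10 mice per group. Survivors and body weight recorded on days 1 and 5, with toxicity as survivors on day 5. Deaths followed for 30 days. T/C = treated/control median survival time, significant at ≥125%.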

L1210 [5] = assay: In vitro cytostatic activity determined on L1210 leukemia cells at 48 hours.; format: functional; conditions: Mus musculus, L1210, 48 h; read-out: ID50 (the source's name)
How it was run: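 Log-phase L1210 cells were seeded at 0.8 × 10⁵ cells/mL in RPMI 1640 with 20% heat-inactivated horse serum, 2 mmol/L L-glutamine, streptomycin and penicillin. Drugs in ethanol (0.5% final) were tested at several concentrations.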

P388 [6] = assay: Average weight change of animals between day 1 and day 5 after tumor implementation at a dose of 0.25 mg/kg/day; format: functional, Mus musculus
How it was run: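 P388 leukemia: CDF1 female mice were inoculated ip with 10⁶ cells on day 0. Treatment in 2% methanol was given ip on days 1, 5 and 9, with 10 mice per group and a larger control group. Body weight was recorded on days 1 and 5 post-implant, and the average change was reported.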

B16 [7] = assay: Antitumor activity against B16 melanoma from B6 D2 F1 female mice evaluated as average weight change of animals between day 1 and day 5 after tumor implementation at a dose of 0.06 mg/kg/day; format: functional, Mus musculus
How it was run: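 B16 melanoma in B6D2F1 female mice: 0.5 mL of tumor homogenate (1 g in 9 mL 0.9% saline) was given ip on day 0. Ip dosing was on days 1, 5 and 9. The readout was the average body weight change between day 1 and day 5 after tumor implantation.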

In the case of `COc1ccc(C[C@H]2C(=O)O[C@H](C)[C@H](NC(=O)[C@@H](CC(C)C)N(C)C(=O)C3CCCN3C(=O)[C@@H](C)O)C(=O)NC(C(C)C)[C@H](O)CC(=O)O[C@@H](C(C)C)C(=O)[C@H](C)C(=O)N[C@@H](CC(C)C)C(=O)N3CCC[C@H]3C(=O)N2C)cc1` (some centres not stated) [NORDIDEMNIN], the “median survival time, days” value (P388 [1]) was 17.9, the T/C (B16 [2]) was 146% and the Toxicity (P388 [3]) was 1. It also gave a T/C (L1210 [4]) of 111%, an IC50 (L1210 [5]) of 1.9 ng/mL (≈ 1.73 nM) and a Body weight change (P388 [6]) of -0.7 g. The Body weight change (B16 [7]) was 0 g.
